pIC50: −log10 of the molar value. Calls of active or inactive are those of the source. No cut-off for these calls is given here.
What was measured:
[1] = target: Transient receptor potential cation channel subfamily V member 1 (Rattus norvegicus, UniProt O35433); assay: Antagonist activity at rat TRPV1 expressed in Xenopus laevis oocytes assessed as blockage of capsaicin-induced current at holding potential -60 mV by two-microelectrode voltage -clamp amplifier; assay type: functional, cell-based, Oocyte
Transient receptor potential cation channel subfamily V member 1, sequence (O35433 whole entry): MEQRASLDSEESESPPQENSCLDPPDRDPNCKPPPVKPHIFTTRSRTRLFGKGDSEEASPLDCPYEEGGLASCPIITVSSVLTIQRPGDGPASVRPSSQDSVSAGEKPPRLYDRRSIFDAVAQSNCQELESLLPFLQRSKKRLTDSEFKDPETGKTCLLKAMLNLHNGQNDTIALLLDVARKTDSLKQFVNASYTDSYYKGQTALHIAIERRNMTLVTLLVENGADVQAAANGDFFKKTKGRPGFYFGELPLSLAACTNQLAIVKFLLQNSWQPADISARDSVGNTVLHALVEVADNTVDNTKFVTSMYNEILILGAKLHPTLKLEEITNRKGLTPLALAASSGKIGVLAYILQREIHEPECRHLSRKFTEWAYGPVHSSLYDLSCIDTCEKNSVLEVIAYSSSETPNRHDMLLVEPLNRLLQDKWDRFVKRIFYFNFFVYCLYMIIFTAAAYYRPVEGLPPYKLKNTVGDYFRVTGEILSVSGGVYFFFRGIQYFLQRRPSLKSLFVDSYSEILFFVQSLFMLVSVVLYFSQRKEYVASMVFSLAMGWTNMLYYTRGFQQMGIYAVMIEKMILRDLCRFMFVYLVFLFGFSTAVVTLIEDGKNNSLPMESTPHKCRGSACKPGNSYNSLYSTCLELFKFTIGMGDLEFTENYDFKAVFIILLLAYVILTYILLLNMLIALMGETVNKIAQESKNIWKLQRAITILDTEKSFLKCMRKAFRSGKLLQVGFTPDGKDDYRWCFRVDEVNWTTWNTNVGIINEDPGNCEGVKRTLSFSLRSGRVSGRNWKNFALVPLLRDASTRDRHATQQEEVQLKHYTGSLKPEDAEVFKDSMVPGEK

[2] = target: Transient receptor potential cation channel subfamily V member 1 (Rattus norvegicus) (UniProt O35433); assay: Antagonist activity at rat TRPV1 expressed in Xenopus laevis oocytes assessed as blockage of capsaicin-induced current at holding potential -60 mV at 10 uM by two-microelectrode voltage -clamp amplifier; assay type: functional, cell-based; set-up: scale not given: the % may be the effect or the level left; conditions: Oocyte
Transient receptor potential cation channel subfamily V member 1 (Rattus norvegicus), sequence (O35433 whole entry): as above

[3] = target: Transient receptor potential cation channel subfamily V member 1 (Rattus norvegicus) (UniProt O35433); assay: Agonist activity at rat TRPV1 expressed in Xenopus laevis oocytes assessed as stimulation of capsaicin-induced current at holding potential -60 mV at 10 uM by two-microelectrode voltage -clamp amplifier; assay type: functional, cell-based; conditions: Oocyte
Method in brief: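 Rat TRPV1-expressing Xenopus oocytes under two-electrode voltage clamp at -60 mV in Mg2+ Ringer's buffer, 20 C. Compound at 10 μM applied without capsaicin, and the inward current it activated was recorded.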

[4] = Antagonist activity at NMDAR at 1 uM; assay type: functional; set-up: scale not given: the % may be the effect or the level left
[5] = Selectivity ratio of IC50 for NMDAR to IC50 for rat TRVP1
[6] = Antagonist activity at NMDAR at 10 uM; assay type: functional; set-up: scale not given: the % may be the effect or the level left
[7] = Selectivity ratio of IC50 for TRPM8 to IC50 for rat TRVP1
[8] = Antagonist activity at NMDAR; assay type: functional
[9] = Antagonist activity at TRPM8; assay type: functional
[10] = target: Transient receptor potential cation channel subfamily V member 1 (Rattus norvegicus) (UniProt O35433); assay: Competitive inhibition of rat TRPV1 expressed in Xenopus laevis oocytes; assay type: cell-based; conditions: Oocyte
[11] = Antagonist activity at TRPM8 at 1 uM; assay type: functional; set-up: scale not given: the % may be the effect or the level left
[12] = Antagonist activity at TRPM8 at 10 uM; assay type: functional; set-up: scale not given: the % may be the effect or the level left
[13] = target: Transient receptor potential cation channel subfamily V member 1 (Rattus norvegicus) (UniProt O35433); assay: Antagonist activity at rat TRPV1 expressed in Xenopus laevis oocytes assessed as blockage of capsaicin-induced current at depolarizing membrane potential and 10 uM by two-microelectrode voltage -clamp amplifier; assay type: functional, cell-based; conditions: Oocyte
Method in brief: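 Voltage-dependence protocol in rat TRPV1 oocytes, Mg2+ Ringer's, 20 C. Currents were evoked by 10 μM capsaicin with a linear ramp from -60 to +60 mV over 5 s (25 mV/s), with or without 10 μM compound. Leak current measured without agonist was subtracted. Fractional block was plotted against voltage and fitted to the Woodhull model.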

[14] = target: Transient receptor potential cation channel subfamily V member 1 (Rattus norvegicus) (UniProt O35433); assay: Antagonist activity at rat TRPV1 expressed in Xenopus laevis oocytes assessed as blockage of capsaicin-induced current at negative membrane potentials and 10 uM by two-microelectrode voltage -clamp amplifier; conditions: Oocyte

| SMILES | pIC50 [1] | also measured |
| --- | --- | --- |
| CN(C)CCCNc1nc(NCc2ccc(C(=O)O)cc2)nc(NCc2ccc(C(=O)O)cc2)n1 | 3.75 | – |
| CCN(CC)CCCN1CC(=O)N(CCc2ccc(Cl)cc2Cl)C(CC(=O)N(CCc2ccc(Cl)cc2Cl)CC(N)=O)C1=O (configuration not stated) | – | Activity [2]: 3% |
| CCN(CC)CCCNCC(=O)N(CCc1ccc(Cl)cc1Cl)CC(=O)N(CCc1ccc(Cl)cc1Cl)CC(N)=O | – | Activity [2]: 99% |
| COC(=O)c1ccc(CNc2nc(NCCCN(C)C)nc(NCc3ccc(C(=O)OC)cc3)n2)cc1 | 4.16 | – |
| CCCCNCC(=O)N(CCc1ccc(Cl)cc1Cl)CC(=O)N(CCc1ccc(Cl)cc1Cl)CC(N)=O | – | Activity [2]: 34% |
| CN(C)CCN1CCN(c2nc(NCCc3ccc(F)cc3)nc(NCCc3ccc(F)cc3)n2)CC1 | 4.73 | Activity [3]: Active |
| CN(C)CCCNc1nc(NCCC2=CCCCC2)nc(NCCC2=CCCCC2)n1 | 3.66 | – |
| N=C(N)NCCCCN(CC(N)=O)C(=O)CC1C(=O)N(CCc2ccc(Cl)cc2)CC(=O)N1CCc1ccc(Cl)cc1 (configuration not stated) | – | Activity [2]: 55% |
| CN1CCN(Nc2nc(NCCc3ccc(Cl)cc3)nc(NCCc3ccc(Cl)cc3)n2)CC1 | 5.19 | – |
| CN1CCCC1CCNCC(=O)N(CCc1ccc(Cl)cc1Cl)CC(=O)N(CCc1ccc(Cl)cc1Cl)CC(N)=O (configuration not stated) | – | Activity [2]: 99% |
| CN(C)CCCNc1nc(N2CCc3c([nH]c4ccccc34)C2)nc(N2CCc3c([nH]c4ccccc34)C2)n1 | 5.15 | – |
| CN(C)CCOCCNc1nc(NCCc2ccc(F)cc2)nc(NCCc2ccc(F)cc2)n1 | 5.15 | – |
| CN(C)CCCNCC(=O)N(CCc1ccc(Cl)cc1Cl)CC(=O)N(CCc1ccc(Cl)cc1Cl)CC(N)=O | – | Activity [2]: 55% |
| CN(C)CCCOc1nc(NCCc2ccc(F)cc2)nc(NCCc2ccc(F)cc2)n1 | 5.21 | – |
| CN(C)CCCNc1nc(NCc2ccc(F)cc2)nc(NCc2ccc(F)cc2)n1 | 5.51 | – |
| CN1CCC(N2CCN(c3nc(NCCc4ccc(F)cc4)nc(NCCc4ccc(F)cc4)n3)CC2)CC1 | 4.15 | – |

| SMILES | pIC50 [1] | also measured |
| --- | --- | --- |
| CN(C)CCCNc1nc(NCCc2ccc(Cl)cc2)nc(NCCc2ccc(Cl)cc2)n1 | 6.30 | Activity [3]: Active |
| CN(C)CCCNc1nc(NCCc2ccccc2)nc(NCCc2ccccc2)n1 | 6.17 | – |
| CN(C)CCCNCC(=O)N(CCc1ccc(Cl)cc1)CC(=O)N(CCc1ccc(Cl)cc1)CC(N)=O | – | Activity [2]: 45% |
| NC(=O)CN(CCc1ccc(Cl)cc1Cl)C(=O)CN(CCc1ccc(Cl)cc1Cl)C(=O)CNCCCO | – | Activity [2]: 32% |
| CN1CCCC1CCN1CC(=O)N(CCc2ccc(Cl)cc2Cl)C(CC(=O)N(CCc2ccc(Cl)cc2Cl)CC(N)=O)C1=O (configuration not stated) | – | Activity [2]: 3% |
| CN(C)CCNc1nc(NCCc2ccc(Cl)cc2)nc(NCCc2ccc(Cl)cc2)n1 | 5.17 | – |
| N=C(N)NCCCCN(CC(N)=O)C(=O)CC1C(=O)N(CCc2ccc(Cl)cc2Cl)CC(=O)N1CCc1ccc(Cl)cc1Cl (configuration not stated) | – | Activity [2]: 30% |
| CN1CCCC1CCN(CC(N)=O)C(=O)CC1C(=O)N(CCc2ccc(Cl)cc2Cl)CC(=O)N1CCc1ccc(Cl)cc1Cl (configuration not stated) | – | Activity [2]: 40% |
| CN(C)CCCNc1nc(NCCc2ccc([N+](=O)[O-])cc2)nc(NCCc2ccc([N+](=O)[O-])cc2)n1 | 5.79 | – |
| CN(C)CCCNc1nc(NCCc2ccc(Cl)cc2Cl)nc(NCCc2ccc(Cl)cc2Cl)n1 | 5.92 | – |
| CN1CCCC1CCNc1nc(NCCc2ccc(Cl)cc2)nc(NCCc2ccc(Cl)cc2)n1 (configuration not stated) | 5.92 | – |
| CN(C)CCCCCNc1nc(NCCc2ccc(F)cc2)nc(NCCc2ccc(F)cc2)n1 | 7.00 | – |
| NC(N)=NCCCCNc1nc(NCCc2ccc(F)cc2)nc(NCCc2ccc(F)cc2)n1 | 6.26 | – |
| CN(C)CCCNc1nc(N2CCN(C(c3ccc(F)cc3)c3ccc(F)cc3)CC2)nc(N2CCN(C(c3ccc(F)cc3)c3ccc(F)cc3)CC2)n1 | 4.25 | – |
| CN1CCCC1CCN1CC(=O)N(CCc2ccccc2)C(CC(=O)N(CCc2ccc(Cl)cc2Cl)CC(N)=O)C1=O (configuration not stated) | – | Activity [2]: 28% |

More lines, main results first:

| pIC50 [1] | SMILES | also measured |
| --- | --- | --- |
| 3.64 | CCCCNc1nc(NCc2ccc(C(=O)O)cc2)nc(NCc2ccc(C(=O)O)cc2)n1 | – |
| 5.63 | CN(C)CCCNc1nc(NCCc2c[nH]c3ccccc23)nc(NCCc2c[nH]c3ccccc23)n1 | – |
| 6.01 | COc1ccc(CCNc2nc(NCCCN(C)C)nc(NCCc3ccc(OC)cc3)n2)cc1 | – |
| 6.02 | NCCN1CCN(c2nc(NCCc3ccc(Cl)cc3)nc(NCCc3ccc(Cl)cc3)n2)CC1 | – |
| 6.18 | CN(C)CCCNc1nc(NCc2ccc(C(F)(F)F)cc2)nc(NCc2ccc(C(F)(F)F)cc2)n1 | – |
| 7.30 | CN(C)CCCNc1nc(NCCc2ccc(F)cc2)nc(NCCc2ccc(F)cc2)n1 | Activity [4]: 25%; Ratio IC50 [5]: 150; Activity [6]: 51%; Ratio IC50 [7]: 150; pIC50 [8]: 5.04; pIC50 [9]: 5.12; inhibition [10]: inactive; Activity [11]: 37%; Activity [12]: 55%; Activity [13]: inactive; Activity [14]: Active; Activity [3]: inactive |
| 6.35 | CN(C)CCCNc1nc(NCCc2ccccc2F)nc(NCCc2ccccc2F)n1 | – |
| 5.58 | CN(C)CCCNc1nc(NCc2ccc(Cl)cc2)nc(NCc2ccc(Cl)cc2)n1 | – |
| 5.48 | CN(C)CCCNc1nc(NCc2ccc(F)cc2F)nc(NCc2ccc(F)cc2F)n1 | – |
| 6.08 | CN(C)CCCNc1nc(NCc2ccc(Cl)cc2Cl)nc(NCc2ccc(Cl)cc2Cl)n1 | – |
| 6.52 | CN(C)CCCNc1nc(NCCc2cccc(F)c2)nc(NCCc2cccc(F)c2)n1 | – |
| 5.30 | CN(C)CCCNc1nc(NCc2ccc3c(c2)OCO3)nc(NCc2ccc3c(c2)OCO3)n1 | – |
